A selection: hits, their analogues and other compounds. The true share with any hit is near 9.4%.
Beta cell apopt: blocks beta cell apoptosis | INS-1E cytokine-induced death, ATP luminescence, 48 h; percent of positive-control rescue, neutral wells zero | 300,000 tested, 0.8% active | protection from apoptosis, % (concentration not given with the values);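 active means Every replicate reaches about 75%, or at least half do and their mean reaches it too, limit read from the data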;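 further: 0% = cytokine-treated negative control wells and 100% = positive control rescue; higher means more ATP so stronger rescue from cytokine killing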
SKKanGAS inh: inhibitors of SKKanGAS S. pyogenes growth in kanamycin (SK-promoter or general growth effect); BacTiter-Glo, 6 h; inhibition, % at 7.5 µM; 300,000 tested, 1.3% active;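 active means mean replicate score, as percent of positive control median, at least 50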;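 further: strain carries kanamycin resistance gene driven by streptokinase promoter and grows in 40 µg/ml kanamycin; loss of luminescence reflects streptokinase promoter inhibition or plain growth inhibition; 0% = median of DMSO wells and 100% = positive control at its reference dose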
T cruzi inh: blocks replication of Trypanosoma cruzi; T. cruzi beta-gal in NIH3T3, luminescence, 90 h; inhibition, % (test concentration not listed); AID 1885; 300,000 tested, 1.4% active;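 active means mean inhibition across valid replicates above about 55%, limit read from the data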;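 further: signal also drops with host cell toxicity which is not excluded here; 0% = plate median of DMSO wells and 100% = zero luminescence signal; higher percent means less beta-gal luminescence so fewer parasites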
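Test system: β-gal T. cruzi (Tulahuen C4) inside NIH/3T3 cells / Quantity: 5,000 cells/well / Measured by: luminescence from GalScreen with 0.05% NP40, read after 60 min / Medium: DMEM plus 2% FBS / Measure: parasite load inhibition, % / Reagent: Tulahuen C4 trypomastigotes, 5000/well / Schedule: co-culture of at least 90 h after 3 h attachment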
CSC inhib: cancer stem cell inhibition. cancer stem cell-like cells viability, luminescence. inhibition, % at 7.5 µM. 300,000 tested, 1.1% active; in the data active means inhibition above about 75%; tested in HMLE shEcad cells
Mdm2-MdmX inh: disrupts the human Mdm2-MdmX interaction | SaOS-2 split-luciferase Mdm2/MdmX complementation, luminescence | inhibition, % at 8 µM | 330,000 tested, 3% active;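 active means inhibition of at least 50% at 8 µM in the primary screen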
Lmaj promast: Leishmania major promastigote growth inhibition | Leishmania major promastigotes, resazurin fluorescence viability | inhibition, % at 10 µM | 200,000 tested, 9% active | AID 1063; in the data active means inhibition above about 50%;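 further: promastigotes grown with compound for 44 hours at 28 °C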
Mdm2-MdmX conf: confirmation of human Mdm2/MdmX interaction inhibitors | shares compounds with Mdm2-MdmX inh | Mdm2-MdmX binding, luminescent assay | inhibition, % at 8 µM | 10,000 tested, 55% active; in the data active means inhibition above about 40%
FLuc counter: counter-screen for Mdm2/MdmX inhibitors: full-length luciferase | shares compounds with Mdm2-MdmX inh | inhibition, % at 8 µM | AID 504607 | 6,200 tested, 77% active | SaOS-2 full-length luciferase counterscreen, luminescence;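 active means mean inhibition at 8 µM reaching about 37%, which flags the compound as non-specific, limit read from the data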;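 further: p53-null SaOS-2 cells with luciferase driven by a doxycycline-inducible promoter; compound on cells about two nights before reading with doxycycline added after day one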
An asterisk follows results filed as active.

Screening Cc1nc(SCC(=O)N2CCC(Cc3ccccc3)CC2)[nH]c(=O)c1C returned SKKanGAS inh -14, T cruzi inh 26, CSC inhib 27 and Mdm2-MdmX inh 2.
`CCOC(=O)c1c(NC(=O)c2cccs2)sc2c1CCN(C(=O)OCC)C2` gave Beta cell apopt 14, SKKanGAS inh 54*, T cruzi inh 41, CSC inhib 40, Mdm2-MdmX inh 65*, Lmaj promast 35 and Mdm2-MdmX conf 36.
O=C(Nc1ccccc1)c1ccc(S(=O)(=O)N2CCOCC2)cc1 was read as Beta cell apopt 0, SKKanGAS inh -7, T cruzi inh 4, CSC inhib -12, Mdm2-MdmX inh 11 and Lmaj promast 7.
For CCc1ccc(NC(=O)c2nc(S(=O)(=O)Cc3ccccc3)ncc2Cl)cc1 the results were Beta cell apopt 72, SKKanGAS inh 46, T cruzi inh -17, CSC inhib 105*, Mdm2-MdmX inh 99*, Mdm2-MdmX conf 84* and FLuc counter 51*.
C[C@H](CO)N1C[C@H](C)[C@@H](CN(C)S(=O)(=O)c2ccccc2)Oc2c(NC(=O)Nc3ccc(C(F)(F)F)cc3)cccc2C1=O was read as Beta cell apopt -8, CSC inhib 28 and Mdm2-MdmX inh 37.
COc1ccc(/C=C2\SC(=S)N(CCCC(=O)N3CCCCC3CCO)C2=O)cc1 (centres undefined) was read as Beta cell apopt -21, SKKanGAS inh -1, T cruzi inh -3, CSC inhib -12, Mdm2-MdmX inh 64* and Mdm2-MdmX conf 22.
`O=c1c2ccccc2nnn1CSc1nnc(-c2cccs2)n1Cc1ccccc1` gave Beta cell apopt 2, SKKanGAS inh -1, T cruzi inh 3, CSC inhib 27, Mdm2-MdmX inh 61*, Lmaj promast 2, Mdm2-MdmX conf 49* and FLuc counter 72*.
`COc1ccc(CCN(C)C(=O)C2CCN(Cc3cccc(OC)c3OC)CC2)cc1OC` gave Beta cell apopt -4, SKKanGAS inh 0, T cruzi inh -2, CSC inhib -8, Mdm2-MdmX inh -4 and Lmaj promast 5.
O=C1Nc2ccc(Br)cc2C12NNc1ccccc1O2 (centres undefined) was read as Beta cell apopt -2, SKKanGAS inh 20, T cruzi inh 8, CSC inhib 83*, Mdm2-MdmX inh 76*, Lmaj promast 73* and Mdm2-MdmX conf 23.
`O=C(c1ccco1)N1CCCN(Cc2nc(Cc3ccccc3)no2)CC1` gave Beta cell apopt 1, SKKanGAS inh 7, T cruzi inh -10, CSC inhib -7, Mdm2-MdmX inh 13 and Lmaj promast -3.
Screening COc1cc(NC(=O)Cn2cnc3c(OCc4ccccc4)ncnc32)cc(OC)c1OC returned Beta cell apopt -3 and Mdm2-MdmX inh 33.
For Cc1ccc(/C=N/NC(=O)c2cc(-c3ccc(C)o3)[nH]n2)cc1 the results were SKKanGAS inh -4, T cruzi inh -10, CSC inhib 0, Mdm2-MdmX inh 50*, Mdm2-MdmX conf 54* and FLuc counter 50*.
O=C1CC(C(=O)N2CCCc3ccccc32)CN1c1ccc(Cl)cc1 (centres undefined) was read as Beta cell apopt -4, SKKanGAS inh -7, T cruzi inh 3, CSC inhib 6 and Mdm2-MdmX inh -4.
COc1ccc(CCN2CC(C(=O)Nc3cc(F)ccc3F)CC2=O)cc1OC (centres undefined) was read as Beta cell apopt -1, SKKanGAS inh -2, T cruzi inh 5, CSC inhib -6 and Mdm2-MdmX inh 1.
For COc1ccc(-c2csc3nc(C)nc(N4CCC(C)CC4)c23)cc1OC the results were Beta cell apopt -7, SKKanGAS inh 2, T cruzi inh 10, CSC inhib 12, Mdm2-MdmX inh 66*, Lmaj promast 90*, Mdm2-MdmX conf 38 and FLuc counter 84*.

Compound activity (PubChem)
